According to ChEMBL document CHEMBL4184147, “Polyphenolic Phytochemicals in Cancer Prevention and Therapy: Bioavailability versus Bioefficacy” (J Med Chem, 2017):

Experiments:
[1] = system: U-87 MG; assay: Cytotoxicity against human U87 cells assessed as cell viability at 16 uM after 48 hrs by MTT assay; format: functional, U-87MG ATCC; conditions: read-out: Activity
[2] = system: A549; assay: Cytotoxicity against human A549 cells assessed as decrease in cell viability after 48 hrs by trypan blue exclusion and LDH release; conditions: A549, 48 h
[3] = system: BXPC-3; assay: Cytotoxicity against human BxPC3 cells assessed as cell viability at 16 uM after 48 hrs by MTT assay; format: functional; conditions: BXPC-3, 48 h, read-out: Activity
[4] = Cytotoxicity against human MML1 cells assessed as decrease in cell viability after 48 hrs by MTT assay; format: functional, cell-based
[5] = system: MDA-MB-231; assay: Cytotoxicity against human MDA-MB-231 cells assessed as decrease in cell viability after 48 hrs by trypan blue exclusion and LDH release; conditions: MDA-MB-231, 48 h
[6] = system: T47D; assay: Cytotoxicity against human T47D cells assessed as decrease in cell viability after 48 hrs by trypan blue exclusion and LDH release
[7] = system: PANC-1; assay: Cytotoxicity against human PANC1 cells assessed as decrease in cell viability after 48 hrs by MTT assay; format: functional, cell-based; conditions: PANC-1, 48 h
[8] = system: PANC-1; assay: Cytotoxicity against human PANC1 cells assessed as cell viability at 16 uM after 48 hrs by MTT assay; format: functional; conditions: PANC-1, 48 h, read-out: Activity
[9] = Plasma concentration in mouse at 100 mg/kg, po at 60 mins by LC-MS/MS method; format: ADME, organism-based
Outline: (§1)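 For IV dosing, compound dissolved in DMSO:ethanol (2:1), total volume no more than 30 μL. For oral dosing, compound given in a self-microemulsifying delivery system (60% surfactant, emulsifier OP:Cremophor EL 1:1; 30% PEG 400; 10% ethyl oleate), total volume no more than 100 μL. Plasma levels measured by previously described methods.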

[10] = system: BXPC-3; assay: Cytotoxicity against human BxPC3 cells assessed as decrease in cell viability after 48 hrs by MTT assay; format: functional, cell-based; conditions: BXPC-3, 48 h
[11] = system: NCI-H460; assay: Cytotoxicity against human NCI-H460 cells assessed as decrease in cell viability after 48 hrs by MTT assay; format: functional, cell-based; conditions: NCI-H460, 48 h
[12] = Cmax in mouse at 10 mg/kg, iv by LC-MS/MS method; format: ADME, organism-based; set-up: dose 10 mg/kg, route intravenous; conditions: in vivo
Outline: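 Mouse iv dosing used polyphenol dissolved in DMSO:ethanol (2:1), with total injected volume never above 30 μL. Plasma levels were measured by previously described methods.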

[13] = system: COLO 201; assay: Cytotoxicity against human COLO201 cells assessed as cell viability at 16 uM after 48 hrs by MTT assay; format: functional; conditions: COLO 201, 48 h, read-out: Activity
[14] = system: MDA-MB-231; assay: Cytotoxicity against human MDA-MB-231 cells assessed as cell viability at 16 uM after 48 hrs by MTT assay; format: functional; conditions: MDA-MB-231, 48 h, read-out: Activity
[15] = system: HT-29; assay: Cytotoxicity against human HT-29 cells assessed as cell viability at 16 uM after 48 hrs by MTT assay; format: functional; conditions: HT-29, 48 h, read-out: Activity
[16] = system: SK-MEL-2; assay: Cytotoxicity against human SK-MEL-2 cells assessed as cell viability at 16 uM after 48 hrs by MTT assay; format: functional; conditions: SK-MEL-2, 48 h, read-out: Activity
[17] = Cmax in mouse at 100 mg/kg, po by HPLC method; format: ADME, organism-based; set-up: dose 100 mg/kg, route oral; conditions: in vivo
Outline: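 For oral dosing, polyphenol was dissolved in a self-microemulsifying delivery system: 60% surfactant (emulsifier OP:Cremophor EL 1:1), 30% cosurfactant (PEG 400) and 10% oil (ethyl oleate). Total volume given was never above 100 μL. Plasma levels were quantified by previously described methods.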

[18] = system: NCI-H460; assay: Cytotoxicity against human NCI-H460 cells assessed as cell viability at 16 uM after 48 hrs by MTT assay; format: functional; conditions: NCI-H460, 48 h, read-out: Activity
[19] = system: Lipid bilayer; assay: Induction of DOPC/n-decane bilayer property changes assessed as concentration required to double gramicidin-induced quencher influx rate by […]
[20] = Tmax in mouse at 100 mg/kg, po by HPLC method; format: ADME, organism-based; conditions: in vivo
Outline: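 Given orally in a self-microemulsifying delivery system (60% surfactant, emulsifier OP:Cremophor EL 1:1; 30% PEG 400 cosurfactant; 10% ethyl oleate oil), total volume no more than 100 μL. Plasma levels measured by previously described methods.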

[21] = system: U-87 MG; assay: Cytotoxicity against human U87 cells assessed as decrease in cell viability after 48 hrs by trypan blue exclusion and LDH release
[22] = Tmax in mouse at 10 mg/kg, iv by LC-MS/MS method; format: ADME, organism-based; conditions: in vivo; outline: as §1
[23] = system: HT-29; assay: Cytotoxicity against human HT-29 cells assessed as decrease in cell viability after 48 hrs by trypan blue exclusion and LDH release; conditions: HT-29, 48 h
[24] = Cytotoxicity against human MML1 cells assessed as cell viability at 16 uM after 48 hrs by MTT assay; format: functional; conditions: read-out: Activity
[25] = system: LN-229; assay: Cytotoxicity against human LN229 cells assessed as cell viability at 16 uM after 48 hrs by MTT assay; format: functional; conditions: LN-229, 48 h, read-out: Activity
[26] = system: T47D; assay: Cytotoxicity against human T47D cells assessed as cell viability at 16 uM after 48 hrs by MTT assay; format: functional; conditions: read-out: Activity
[27] = system: A549; assay: Cytotoxicity against human A549 cells assessed as cell viability at 16 uM after 48 hrs by MTT assay; format: functional; conditions: A549, 48 h, read-out: Activity
[28] = Plasma concentration in mouse at 10 mg/kg, iv at 60 mins by LC-MS/MS method; format: ADME, organism-based; outline: as §1
[29] = system: COLO 201; assay: Cytotoxicity against human COLO201 cells assessed as decrease in cell viability after 48 hrs by trypan blue exclusion and LDH release; conditions: COLO 201, 48 h
[30] = system: SK-MEL-2; assay: Cytotoxicity against human SK-MEL-2 cells assessed as decrease in cell viability after 48 hrs by MTT assay; format: functional, cell-based; conditions: SK-MEL-2, 48 h
[31] = Displacement of [3H]resveratrol from Sprague-Dawley rat brain plasma membranes after 1 hr by beta counting method; format: cell membranes
[32] = system: LN-229; assay: Cytotoxicity against human LN229 cells assessed as decrease in cell viability after 48 hrs by trypan blue exclusion and LDH release; conditions: LN-229, 48 h

**Q.** For `Oc1ccc(/C=C/c2cc(O)cc(O)c2)cc1` [RESVERATROL], which viability at 16 µM [1] is on record?
**A.** 99%

**Q.** What about the IC50 [2] of the same compound?
**A.** 16 µM

**Q.** What about the viability at 16 µM [3] of the same compound?
**A.** 98%

**Q.** And the IC50 [4]?
**A.** 12 µM

**Q.** And the IC50 [5]?
**A.** 15 µM

**Q.** What about the IC50 [6] of the same compound?
**A.** 25 µM

**Q.** And the IC50 [7]?
**A.** 39 µM

**Q.** And the viability at 16 µM [8]?
**A.** 105%

**Q.** And the concentration at 1 h [9]?
**A.** < 1 µM

**Q.** What about the IC50 [10] of the same compound?
**A.** 14 µM

**Q.** And the IC50 [11]?
**A.** 12 µM

**Q.** And the Cmax [12]?
**A.** 32 µM

**Q.** And the viability at 16 µM [13]?
**A.** 96%

**Q.** What about the viability at 16 µM [14] of the same compound?
**A.** 95%

**Q.** And the viability at 16 µM [15]?
**A.** 98%

**Q.** And the viability at 16 µM [16]?
**A.** 95%

**Q.** And the Cmax [17]?
**A.** 11 µM

**Q.** And the viability at 16 µM [18]?
**A.** 94%

**Q.** What about the Activity [19] of the same compound?
**A.** 11.3 µM

**Q.** And the Tmax [20]?
**A.** 10 min

**Q.** What about the IC50 [21] of the same compound?
**A.** 20 µM

**Q.** And the Tmax [22]?
**A.** 5 min

**Q.** What about the IC50 [23] of the same compound?
**A.** 27 µM

**Q.** And the viability at 16 µM [24]?
**A.** 94%

**Q.** And the viability at 16 µM [25]?
**A.** 102%

**Q.** And the viability at 16 µM [26]?
**A.** 99%

**Q.** And the viability at 16 µM [27]?
**A.** 93%

**Q.** What about the concentration at 1 h [28] of the same compound?
**A.** < 1 µM

**Q.** What about the IC50 [29] of the same compound?
**A.** 37 µM

**Q.** What about the IC50 [30] of the same compound?
**A.** 14 µM

**Q.** And the Ki [31]?
**A.** 0.102 µM

**Q.** What about the IC50 [32] of the same compound?
**A.** 11 µM
